Test results reported in ChEMBL document CHEMBL1287747, “Highly active antimycobacterial derivatives of benzoxazine” (2010).
≈ marks a conversion by molar mass, not a printed value.

Experiments:
Type in all cases: functional
[1] = system: Mycobacterium tuberculosis; assay: Antimycobacterial activity against Mycobacterium tuberculosis CNCTC My 331/88 after 14 days by microdilution method; conditions: CNCTC My 331/88, 336 h
Outline: (§1)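 Strains from the Czech National Collection of Type Cultures, tested by dilution micromethod in Šula semisynthetic medium. Incubated at 37 °C and read at 14 and 21 days. MIC is the lowest concentration inhibiting growth.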

[2] = system: Mycobacterium tuberculosis; assay: Antimycobacterial activity against Mycobacterium tuberculosis CNCTC My 331/88 after 21 days by microdilution method; conditions: CNCTC My 331/88, 504 h; outline: as §1
Mycobacterium avium [3] = assay: Antimycobacterial activity against Mycobacterium avium CNCTC My 330/88 after 14 days by microdilution method; conditions: CNCTC My 330/88, 336 h; outline: as §1
Mycobacterium avium [4] = assay: Antimycobacterial activity against Mycobacterium avium CNCTC My 330/88 after 21 days by microdilution method; conditions: CNCTC My 330/88, 504 h; outline: as §1
Mycobacterium kansasii [5] = assay: Antimycobacterial activity against Mycobacterium kansasii CNCTC My 235/80 after 14 days by microdilution method; conditions: CNCTC My 235/80, 336 h; outline: as §1
Mycobacterium kansasii [6] = assay: Antimycobacterial activity against Mycobacterium kansasii CNCTC My 235/80 after 21 days by microdilution method; conditions: CNCTC My 235/80, 504 h; outline: as §1
Mycobacterium kansasii [7] = assay: Antimycobacterial activity against Mycobacterium kansasii 6509/96 after 14 days by microdilution method; conditions: 6509/96, 336 h
Outline: (§2)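 Clinical isolate that, unlike the standard strain, is not isoniazid-resistant. Tested by dilution micromethod in Šula semisynthetic medium, with compounds added in DMSO at final 1000 down to 0.25 µmol/L in twofold steps. Löwenstein-Jensen plate used as inoculum sterility and growth control. Incubated at 37 °C and read at 14 and 21 days. MIC is the lowest concentration inhibiting growth.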

Mycobacterium kansasii [8] = assay: Antimycobacterial activity against Mycobacterium kansasii 6509/96 after 21 days by microdilution method; conditions: 6509/96, 504 h; outline: as §2

| SMILES | MIC [1] | MIC [2] | MIC (Mycobacterium avium [3]) | MIC (Mycobacterium avium [4]) | MIC (Mycobacterium kansasii [5]) | MIC (Mycobacterium kansasii [6]) | MIC (Mycobacterium kansasii [7]) | MIC (Mycobacterium kansasii [8]) |
| --- | --- | --- | --- | --- | --- | --- | --- | --- |
| Cc1ccc2c(=S)n(-c3ccc(C(C)C)cc3)c(=S)oc2c1 | 0.5 µM (≈ 0.164 µg/mL) | 1 µM (≈ 0.327 µg/mL) | 0.5 µM (≈ 0.164 µg/mL) | 0.5 µM (≈ 0.164 µg/mL) | 2 µM (≈ 0.655 µg/mL) | 4 µM (≈ 1.31 µg/mL) | 1 µM (≈ 0.327 µg/mL) | 2 µM (≈ 0.655 µg/mL) |
| CCC(C)c1ccc(-n2c(=S)oc3ccc(Br)cc3c2=S)cc1 (stereo not given) | 1 µM (≈ 0.406 µg/mL) | 2 µM (≈ 0.813 µg/mL) | 32 µM (≈ 13 µg/mL) | 32 µM (≈ 13 µg/mL) | 4 µM (≈ 1.63 µg/mL) | 8 µM (≈ 3.25 µg/mL) | 2 µM (≈ 0.813 µg/mL) | 4 µM (≈ 1.63 µg/mL) |
| CCC(C)c1ccc(-n2c(=S)oc3ccc(Cl)cc3c2=S)cc1 (stereo not given) | 1 µM (≈ 0.362 µg/mL) | 2 µM (≈ 0.724 µg/mL) | 16 µM (≈ 5.79 µg/mL) | 32 µM (≈ 11.6 µg/mL) | 8 µM (≈ 2.9 µg/mL) | 16 µM (≈ 5.79 µg/mL) | 4 µM (≈ 1.45 µg/mL) | 8 µM (≈ 2.9 µg/mL) |
| CCC(C)c1ccc(-n2c(=S)oc3cc(Cl)ccc3c2=S)cc1 (stereo not given) | 1 µM (≈ 0.362 µg/mL) | 1 µM (≈ 0.362 µg/mL) | 4 µM (≈ 1.45 µg/mL) | 8 µM (≈ 2.9 µg/mL) | 4 µM (≈ 1.45 µg/mL) | 8 µM (≈ 2.9 µg/mL) | 1 µM (≈ 0.362 µg/mL) | 2 µM (≈ 0.724 µg/mL) |
| CCCCc1ccc(-n2c(=S)oc3ccc(Cl)cc3c2=S)cc1 | 2 µM (≈ 0.724 µg/mL) | 4 µM (≈ 1.45 µg/mL) | 8 µM (≈ 2.9 µg/mL) | 16 µM (≈ 5.79 µg/mL) | 8 µM (≈ 2.9 µg/mL) | 8 µM (≈ 2.9 µg/mL) | 8 µM (≈ 2.9 µg/mL) | 8 µM (≈ 2.9 µg/mL) |
| CC(C)c1ccc(-n2c(=O)oc3ccc(Br)cc3c2=O)cc1 | 2 µM (≈ 0.72 µg/mL) | 4 µM (≈ 1.44 µg/mL) | 8 µM (≈ 2.88 µg/mL) | 16 µM (≈ 5.76 µg/mL) | 8 µM (≈ 2.88 µg/mL) | 8 µM (≈ 2.88 µg/mL) | 4 µM (≈ 1.44 µg/mL) | 8 µM (≈ 2.88 µg/mL) |
| CC(C)c1ccc(-n2c(=O)oc3ccc(Cl)cc3c2=O)cc1 | 4 µM (≈ 1.26 µg/mL) | 8 µM (≈ 2.53 µg/mL) | 32 µM (≈ 10.1 µg/mL) | 32 µM (≈ 10.1 µg/mL) | 8 µM (≈ 2.53 µg/mL) | 16 µM (≈ 5.05 µg/mL) | 8 µM (≈ 2.53 µg/mL) | 16 µM (≈ 5.05 µg/mL) |
| CC(C)c1ccc(-n2c(=O)oc3cc(Cl)ccc3c2=O)cc1 | 4 µM (≈ 1.26 µg/mL) | 4 µM (≈ 1.26 µg/mL) | 8 µM (≈ 2.53 µg/mL) | 16 µM (≈ 5.05 µg/mL) | 8 µM (≈ 2.53 µg/mL) | 16 µM (≈ 5.05 µg/mL) | 8 µM (≈ 2.53 µg/mL) | 8 µM (≈ 2.53 µg/mL) |
| CC(C)(C)c1ccc(-n2c(=S)oc3cc(Cl)ccc3c2=S)cc1 | 0.5 µM (≈ 0.181 µg/mL) | 0.5 µM (≈ 0.181 µg/mL) | 2 µM (≈ 0.724 µg/mL) | 4 µM (≈ 1.45 µg/mL) | 2 µM (≈ 0.724 µg/mL) | 4 µM (≈ 1.45 µg/mL) | 2 µM (≈ 0.724 µg/mL) | 4 µM (≈ 1.45 µg/mL) |
| CC(C)(C)c1ccc(-n2c(=S)oc3ccc(F)cc3c2=S)cc1 | 0.5 µM (≈ 0.173 µg/mL) | 0.5 µM (≈ 0.173 µg/mL) | 0.5 µM (≈ 0.173 µg/mL) | 1 µM (≈ 0.345 µg/mL) | 8 µM (≈ 2.76 µg/mL) | 8 µM (≈ 2.76 µg/mL) | 4 µM (≈ 1.38 µg/mL) | 8 µM (≈ 2.76 µg/mL) |
| CCC(C)c1ccc(-n2c(=O)oc3ccc(Br)cc3c2=O)cc1 (stereo not given) | 4 µM (≈ 1.5 µg/mL) | 8 µM (≈ 2.99 µg/mL) | 16 µM (≈ 5.99 µg/mL) | 32 µM (≈ 12 µg/mL) | 8 µM (≈ 2.99 µg/mL) | 8 µM (≈ 2.99 µg/mL) | 8 µM (≈ 2.99 µg/mL) | 16 µM (≈ 5.99 µg/mL) |
| CCC(C)c1ccc(-n2c(=O)oc3ccc(Cl)cc3c2=O)cc1 (stereo not given) | 4 µM (≈ 1.32 µg/mL) | 8 µM (≈ 2.64 µg/mL) | 32 µM (≈ 10.6 µg/mL) | 32 µM (≈ 10.6 µg/mL) | 16 µM (≈ 5.28 µg/mL) | 16 µM (≈ 5.28 µg/mL) | 16 µM (≈ 5.28 µg/mL) | 16 µM (≈ 5.28 µg/mL) |
| CCC(C)c1ccc(-n2c(=O)oc3cc(Cl)ccc3c2=O)cc1 (stereo not given) | 4 µM (≈ 1.32 µg/mL) | 4 µM (≈ 1.32 µg/mL) | 8 µM (≈ 2.64 µg/mL) | 8 µM (≈ 2.64 µg/mL) | 8 µM (≈ 2.64 µg/mL) | 8 µM (≈ 2.64 µg/mL) | 8 µM (≈ 2.64 µg/mL) | 8 µM (≈ 2.64 µg/mL) |
| CC(C)(C)c1ccc(-n2c(=O)oc3cc(Cl)ccc3c2=O)cc1 | 4 µM (≈ 1.32 µg/mL) | 4 µM (≈ 1.32 µg/mL) | 4 µM (≈ 1.32 µg/mL) | 8 µM (≈ 2.64 µg/mL) | 8 µM (≈ 2.64 µg/mL) | 16 µM (≈ 5.28 µg/mL) | 8 µM (≈ 2.64 µg/mL) | 8 µM (≈ 2.64 µg/mL) |
| CCC(C)c1ccc(-n2c(=O)oc3cc(Cl)ccc3c2=S)cc1 (stereo not given) | 1 µM (≈ 0.346 µg/mL) | 2 µM (≈ 0.692 µg/mL) | 8 µM (≈ 2.77 µg/mL) | 8 µM (≈ 2.77 µg/mL) | 4 µM (≈ 1.38 µg/mL) | 8 µM (≈ 2.77 µg/mL) | 1 µM (≈ 0.346 µg/mL) | 2 µM (≈ 0.692 µg/mL) |
| CCCCc1ccc(-n2c(=O)oc3ccc(Cl)cc3c2=S)cc1 | 1 µM (≈ 0.346 µg/mL) | 2 µM (≈ 0.692 µg/mL) | 8 µM (≈ 2.77 µg/mL) | 16 µM (≈ 5.53 µg/mL) | 8 µM (≈ 2.77 µg/mL) | 16 µM (≈ 5.53 µg/mL) | 4 µM (≈ 1.38 µg/mL) | 4 µM (≈ 1.38 µg/mL) |
| CC(C)(C)c1ccc(-n2c(=O)oc3cc(Cl)ccc3c2=S)cc1 | 2 µM (≈ 0.692 µg/mL) | 2 µM (≈ 0.692 µg/mL) | 4 µM (≈ 1.38 µg/mL) | 8 µM (≈ 2.77 µg/mL) | 4 µM (≈ 1.38 µg/mL) | 8 µM (≈ 2.77 µg/mL) | 2 µM (≈ 0.692 µg/mL) | 4 µM (≈ 1.38 µg/mL) |
| CCc1ccc(-n2c(=S)oc3ccc(Br)cc3c2=S)cc1 | 1 µM (≈ 0.378 µg/mL) | 2 µM (≈ 0.757 µg/mL) | 62.5 µM (≈ 23.6 µg/mL) | 62.5 µM (≈ 23.6 µg/mL) | 8 µM (≈ 3.03 µg/mL) | 16 µM (≈ 6.05 µg/mL) | 4 µM (≈ 1.51 µg/mL) | 8 µM (≈ 3.03 µg/mL) |
| CC(C)c1ccc(-n2c(=S)oc3cc(Cl)ccc3c2=S)cc1 | 0.5 µM (≈ 0.174 µg/mL) | 1 µM (≈ 0.348 µg/mL) | 8 µM (≈ 2.78 µg/mL) | 8 µM (≈ 2.78 µg/mL) | 4 µM (≈ 1.39 µg/mL) | 8 µM (≈ 2.78 µg/mL) | 4 µM (≈ 1.39 µg/mL) | 4 µM (≈ 1.39 µg/mL) |
| NNC(=O)c1ccncc1 [ISONIAZID] | 0.5 µM (≈ 0.0686 µg/mL) | 0.5 µM (≈ 0.0686 µg/mL) | > 250 µM | > 250 µM | > 250 µM | > 250 µM | 8 µM (≈ 1.1 µg/mL) | 8 µM (≈ 1.1 µg/mL) |
